Experimental findings from PMC5551398 (Biochemistry, 2017) are described below.

The target in experiment [1] is T1, MBP-CTR ECD (Homo sapiens, UniProt P30988).
T1 sequence (P30988 36-151): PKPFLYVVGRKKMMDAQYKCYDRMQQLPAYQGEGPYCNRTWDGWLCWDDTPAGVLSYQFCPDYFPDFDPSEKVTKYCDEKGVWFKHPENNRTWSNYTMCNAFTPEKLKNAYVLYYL
Kind of experiment: Competition AlphaLISA peptide-binding assay. The method in brief: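 Binding by AlphaLISA competition. MBP-CTR ECD from transfected HEK293T cells (150 nM) was mixed with 150 nM biotinylated sCT and competitor peptide. Luminescence read at 680/615 nm. Three independent experiments, duplicate samples.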

The target in experiment [2] is T2, MBP-CTR ECD (hCTR.36-151) (Homo sapiens, UniProt P30988).
T2 sequence (P30988 36-151): T1 sequence (P30988 36-151)
The experiment is described as follows: FP saturation peptide-binding assay, MBP-CTR ECD WT. The method in brief:
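MBP-CTR ECD was produced in HEK293S GnTI− cells and left untreated, digested with Endo H (4 µl of 500 U/µl, GlycoBuffer 3, 22°C, 30 min), or given heat-inactivated Endo H (75°C, 10 min). Digests were serially diluted (top 3 µM) and titrated against 10 nM FITC-AC413(6-25) Y25P, 1 h, dark, room temperature, HEPES pH 7.4 buffer. Anisotropy corrected for intensity quenching. Duplicate samples.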

In experiment [3] the target is T3, MBP-hCTR.36-151-H6 produced in HEK293T cells (human, UniProt P30988-2 36-151, complex N-glycans at N73, N125, N130).
T3 sequence (looked up): T1 sequence (P30988 36-151)
Kind of experiment: fluorescence polarisation.

The target of experiment [4] is T3, MBP-hCTR.36-151-H6 produced in HEK293T …. The experiment is described as follows: fluorescence polarisation. This is another data set of the same source. A general note: Polarisation of emitted light reports the rotation of a fluorescent probe.
Experiment [5] has the same target. The experiment is described as follows: AlphaScreen or HTRF. (Alpha assays give light when donor and acceptor beads are brought close together.)
The target is the same in experiment [6]. Kind of experiment: AlphaScreen or HTRF. This is another data set of the same source.
Experiment [7] deals with T4, MBP-RAMP2-(GS)5-CTR ECD-H6 produced in E. coli (human, UniProt O60895 55-140; P30988-2 36-151).
T4 chain: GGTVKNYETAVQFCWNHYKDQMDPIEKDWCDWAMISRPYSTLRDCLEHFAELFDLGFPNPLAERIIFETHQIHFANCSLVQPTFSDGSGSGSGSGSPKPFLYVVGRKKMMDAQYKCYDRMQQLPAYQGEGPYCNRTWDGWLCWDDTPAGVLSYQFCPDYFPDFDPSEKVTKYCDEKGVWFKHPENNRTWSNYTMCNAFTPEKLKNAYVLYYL
Kind of experiment: fluorescence polarisation.

In experiment [8] the target is T5, MBP-free H6-CTR ECD (residues 32-140) (human, UniProt P30988-2 32-140).
T5 sequence (looked up): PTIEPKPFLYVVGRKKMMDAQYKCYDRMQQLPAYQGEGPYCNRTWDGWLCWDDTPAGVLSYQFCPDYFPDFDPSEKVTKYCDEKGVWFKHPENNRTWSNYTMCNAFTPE
The experiment is described as follows: ITC.

Experiment [9] has as its target T3, MBP-hCTR.36-151-H6 produced in HEK293T …. The experiment is described as follows: fluorescence polarisation. The source holds these as a separate data set.
In experiment [10] the target is T6, MBP-hCTR.36-151-H6 produced in HEK293S GnTI- cells (human, UniProt P30988-2 36-151, core N-glycans (Man5GlcNAc2) at N73, N125, N130).
T6 sequence (looked up): T1 sequence (P30988 36-151)
The experiment is described as follows: fluorescence polarisation.

For experiment [11], the target named is T7, MBP-CTR ECD-H6 produced in E. coli (human, UniProt P30988-2 36-151).
T7 sequence (looked up): T1 sequence (P30988 36-151)
Kind of experiment: fluorescence polarisation.

Experiment [12] deals with T3, MBP-hCTR.36-151-H6 produced in HEK293T …. Kind of experiment: fluorescence polarisation. The source holds these as a separate data set.

Bridge positions count the residues as written; N and C are the ends. Primed or numbered codes have the meaning given here. Ends that are not written are not given here. Peptide text beside a SMILES is read from it. * marks the point of attachment. FITC = O=C1OC2(c3ccc(O)cc3Oc3cc(O)ccc32)c2ccc(NC(=S)*)cc21; Biotin = O=C1N[C@H]2[C@H](CS[C@H]2CCCCC(=O)*)N1; FITC′ = fluorescein isothiocyanate label; Ahx = NCCCCCC(=O)O

As for `CC(C)C[C@H](NC(=O)[C@H](CCCNC(=N)N)NC(=O)[C@@H](NC(=O)[C@H](CC(C)C)NC(=O)[C@H](Cc1ccccc1)NC(=O)[C@H](CC(N)=O)NC(=O)[C@H](C)NC(=O)CCCCCNC(=S)Nc1ccc2c(c1)C(=O)OC21c2ccc(O)cc2Oc2cc(O)ccc21)C(C)C)C(=O)N[C@@H](CCC(N)=O)C(=O)N[C@H](C(=O)N[C@@H](Cc1ccc(O)cc1)C(=O)N1CCC[C@H]1C(=O)N[C@@H](CCCNC(=N)N)C(=O)N[C@H](C(=O)N[C@@H](CC(N)=O)C(=O)N[C@H](C(=O)NCC(=O)N[C@@H](C)C(=O)N[C@@H](CC(N)=O)C(=O)N[C@H](C(=O)N1CCC[C@H]1C(N)=O)[C@@H](C)O)C(C)C)[C@@H](C)O)[C@@H](C)O` [FITC-AC413(6-25) Y25P] ({FITC-Ahx}-ANFLVRLQTYPRTNVGANTP-NH2), the IC50 in experiment [1] was 47.9 nM. The molecule further had a Kd in experiment [2] of 115 nM.
Regarding “ANFLVRLQTYPRTNVGANTP-NH2 [AC413(6-25) Y25P, reference compound]”, the IC50 in [1] was 708 nM.
With {FITC′-Ahx}-ANFLVRLQTYPRTNVGANTP-NH2 [FITC-Ahx (aminohexanoic acid)-AC413(6-25) Y25P], the pKD in experiment [3] is 6.94. In experiment [4], this molecule yielded a Kd of 115 nM. In addition, the IC50 in experiment [5] was found to be 47.9 nM. In experiment [6], this molecule yielded a pIC50 of 7.32.
The molecule {FITC-Ahx}-ANFLVRLQTYPRTNVGANTY-NH2 [FITC-Ahx-AC413(6-25)] yielded a Kd in [7] of 4570 nM.
For VLGKLSQELHKLQTYPRTNTGSGTP-NH2 [sCT(8-32)], the Kd in experiment [8] turned out to be 16000 nM. Moreover, the dH in experiment [8] is -24.2 kcal/mol. Besides, in experiment [8], the “stoichiometry N” value amounted to 1.17. Further, the Ki in [9] is around 3000 nM; in [10] it was around 3000 nM; in [11], around 25000 nM.

B1: Biotin-sCT C1A/C7A (peptide)
peptide: Biotin-ASNLSTAVLGKLSQELHKLQTYPRTNTGSGTP-NH2
SMILES: CC(C)C[C@H](NC(=O)[C@H](CCCCN)NC(=O)CNC(=O)[C@H](CC(C)C)NC(=O)[C@@H](NC(=O)[C@H](C)NC(=O)[C@@H](NC(=O)[C@H](CO)NC(=O)[C@H](CC(C)C)NC(=O)[C@H](CC(N)=O)NC(=O)[C@H](CO)NC(=O)[C@H](C)NC(=O)CCCC[C@@H]1SC[C@@H]2NC(=O)N[C@@H]21)[C@@H](C)O)C(C)C)C(=O)N[C@@H](CO)C(=O)N[C@@H](CCC(N)=O)C(=O)N[C@@H](CCC(=O)O)C(=O)N[C@@H](CC(C)C)C(=O)N[C@@H](Cc1c[nH]cn1)C(=O)N[C@@H](CCCCN)C(=O)N[C@@H](CC(C)C)C(=O)N[C@@H](CCC(N)=O)C(=O)N[C@H](C(=O)N[C@@H](Cc1ccc(O)cc1)C(=O)N1CCC[C@H]1C(=O)N[C@@H](CCCNC(=N)N)C(=O)N[C@H](C(=O)N[C@@H](CC(N)=O)C(=O)N[C@H](C(=O)NCC(=O)N[C@@H](CO)C(=O)NCC(=O)N[C@H](C(=O)N1CCC[C@H]1C(N)=O)[C@@H](C)O)[C@@H](C)O)[C@@H](C)O)[C@@H](C)O
With B1, in experiment [5], the binding result is recorded as “binds”.
In [9], ANFLVRLQTYPRTNVGANTP-NH2 [AC413(6-25) Y25P] showed a Ki of 631 nM. Besides, the pKI in experiment [12] turned out to be 6.2. Moreover, the pIC50 in experiment [6] is 6.15.
Regarding CSNLSTCVLGKLSQELHKLQTYPRTNTGSGTP-NH2 (disulfide 1-7) [sCT(1-32)], the Kd in experiment [8] stood at 35000 nM.

The term IC50 denotes the concentration needed to halve the response being measured. A lower IC50 goes with greater potency. One may read the Kd as the constant that tells how readily two partners part at equilibrium. Low values mean higher affinity, high ones lower affinity. A word on the pKD: it is the negative decadic logarithm of the KD, by convention in mol/L. As a reminder, the pIC50 is the IC50 on a negative log10 scale, so that one unit is a factor of ten. A higher pIC50 goes with a low IC50. The stoichiometry N is a count of units in the complex or per binding partner. In general, Ki refers to a dissociation constant, usually derived from enzyme kinetics or from competition with a known ligand. Low readings indicate a stronger hold on the target, high ones a looser hold on the target.
